Data from ChEMBL document CHEMBL3751714, “Antileishmanial activity of novel indolyl-coumarin hybrids: Design, synthesis, biological evaluation, molecular docking study and in silico ADME prediction” (Bioorg Med Chem Lett, 2016).
Converted amounts (≈) assume the structure as drawn.

What was measured:
[1] = test system: Leishmania donovani; test: Antileishmanial activity against promastigotes of Leishmania donovani MHOM/IN/80/DD8 after 72 hrs by MTT assay; assay type: functional, organism-based; details: MHOM/IN/80/DD8, 72 h
Summary of the method: (§1)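 Cultured L. donovani promastigotes (strain […]) were exposed to the compounds. Viability was read by a modified MTT assay, in which formazan output tracks metabolically active cells. The concentration that cut growth by 50% (IC50) was found by graphic interpolation.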

[2] = Antioxidant activity of the compound assessed as DPPH radical scavenging after 30 mins by spectrophotometric analysis; assay type: physicochemical
Summary of the method: (§2)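 DPPH radical scavenging assay. The control contained all reagents except the test compound. % scavenging = [(A control − A sample)/[…]] × 100, taken from absorbance readings.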

[3] = test system: HeLa; test: Cytotoxicity against human HeLa cells assessed as cell viability at 100 ug/ml by microscopic analysis; assay type: cell-based
Summary of the method: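 HeLa cells were treated at 100 μg/mL and assessed by the MTT method. Cells were also viewed under a microscope at 10X magnification.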

[4] = Antioxidant activity assessed as ABTS radical scavenging activity by TEAC assay; assay type: physicochemical
[5] = Antioxidant activity of the compound; assay type: physicochemical; summary of the method: as §2
[6] = test system: Leishmania major; test: Antileishmanial activity against promastigotes of Leishmania major MHOM/IL/67/LRC-L43 assessed as parasite growth inhibition after 24 hrs by uranyl acetate/ magnesium uranyl acetate/lead citrate staining-based electron microscopic analysis; assay type: functional, organism-based; details: MHOM/IL/67/LRC-L43, 24 h
[7] = test system: Leishmania donovani; test: Antileishmanial activity against promastigotes of Leishmania donovani assessed as parasite growth inhibition; assay type: functional, organism-based; summary of the method: as §1
[8] = test system: Leishmania major; test: Antileishmanial activity against stationary-phase promastigotes of Leishmania major MRHO/IR/75/ER assessed as parasite growth inhibition after 48 hrs by Neubar chamber method; assay type: functional, organism-based

| SMILES | IC50 [1] [µg/mL] | IC50 [2] [µg/mL] | other results |
| --- | --- | --- | --- |
| O=C(CC(c1ccc(O)c(O)c1)c1c[nH]c2ccccc12)c1c(O)c2ccccc2oc1=O (configuration not stated) | 231 (≈ 523 µM) | 71.08 (≈ 161 µM) |  |
| O=C(CC(c1ccc(F)cc1)c1c[nH]c2ccccc12)c1c(O)c2ccccc2oc1=O (configuration not stated) | 156 (≈ 364 µM) | 47.35 (≈ 111 µM) |  |
| O=C(CC(c1ccc(O)cc1)c1c[nH]c2ccccc12)c1c(O)c2ccccc2oc1=O (configuration not stated) | 288 (≈ 676 µM) | 58.91 (≈ 138 µM) |  |
| O=C(CC(c1c(Cl)cccc1Cl)c1c[nH]c2ccccc12)c1c(O)c2ccccc2oc1=O (configuration not stated) | 95 (≈ 199 µM) | 13.49 (≈ 28.2 µM) | Activity [3]: Non-toxic |
| O=C(CC(c1ccccc1Cl)c1c[nH]c2ccccc12)c1c(O)c2ccccc2oc1=O (configuration not stated) | 102 (≈ 230 µM) | 39.62 (≈ 89.3 µM) |  |
| COc1ccc(C(CC(=O)c2c(O)c3ccccc3oc2=O)c2c[nH]c3ccccc23)c(OC)c1 (configuration not stated) | 250 (≈ 531 µM) | 13.24 (≈ 28.2 µM) |  |
| O=C(CC(c1ccc(Cl)cc1)c1c[nH]c2ccccc12)c1c(O)c2ccccc2oc1=O (configuration not stated) | 125 (≈ 282 µM) | 46.35 (≈ 104 µM) |  |
| COc1ccc(OC)c(C(CC(=O)c2c(O)c3ccccc3oc2=O)c2c[nH]c3ccccc23)c1 (configuration not stated) | 99 (≈ 211 µM) | 19.02 (≈ 40.5 µM) |  |
| N#Cc1ccc(C(CC(=O)c2c(O)c3ccccc3oc2=O)c2c[nH]c3ccccc23)cc1 (configuration not stated) | 102 (≈ 234 µM) | 13.74 (≈ 31.6 µM) |  |
| O=c1oc2ccccc2cc1C1=Nn2c(nnc2-c2ccccc2)SC1 |  |  | IC50 [4]: 39.9 µg/mL (≈ 111 µM) |
| COc1ccc(C(CC(=O)c2c(O)c3ccccc3oc2=O)c2c[nH]c3ccccc23)cc1 (configuration not stated) | 174 (≈ 396 µM) | 16.21 (≈ 36.9 µM) |  |
| O=C(CC(c1ccccc1)c1c[nH]c2ccccc12)c1c(O)c2ccccc2oc1=O (configuration not stated) | 95.5 (≈ 233 µM) | 12.4 (≈ 30.3 µM) |  |
| COc1ccc(C(CC(=O)c2c(O)c3ccccc3oc2=O)c2c[nH]c3ccccc23)cc1OC (configuration not stated) | 212 (≈ 452 µM) | 63.16 (≈ 135 µM) |  |
| O=C1O[C@H]([C@@H](O)CO)C(O)=C1O [ASCORBIC ACID] |  | 12.8 (≈ 72.7 µM) |  |
| O=C(/C=C/c1ccc(O)c(O)c1)c1ccc(O)cc1O [BUTEIN] |  |  | IC50 [5]: 3.3 µg/mL (≈ 12.1 µM) |
| Cc1cc(C(C)(C)C)c(O)c(C(C)(C)C)c1 [BUTYLATED HYDROXYTOLUENE] |  | 16.5 (≈ 74.9 µM) |  |
| C=CC(C)(C)c1cc(/C=C/C(=O)c2ccc(O)cc2)c(OC)cc1O [LICOAGROCHACONE A] |  |  | IC50 [6]: 2.5 µg/mL (≈ 7.39 µM); IC50 [7]: 2.7 µM |
| CC(C)=CCC/C(C)=C/CC/C(C)=C/COc1ccc2ccc(=O)oc2c1 [UMBELLIPRENIN] |  |  | IC50 [8]: 13.3 µM |
